Here are results for 17 molecules from BindingDB's records for doi:10.1016/j.bmc.2008.06.044 (University of Montreal, 2008).

One experiment concerns the target Galectin-1 (Homo sapiens, UniProt P09382). As to the kind of experiment: Inhibition of recombinant galectin 1 in human O type red blood cells by hemagglutinination assay. The procedure, abridged:
(§1)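 Human type O erythrocytes were fixed with 3% glutaraldehyde in PBS containing 0.0025% NaN3, then used at 0.0025% final. Galectin at 1 µM was incubated with the RBCs, with or without a range of inhibitor concentrations, at 37 °C for 30 min. RBC aggregation was then scored, in triplicate.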

For a further experiment, the target named is Galectin-3 (Homo sapiens, UniProt P17931). Kind of experiment: Inhibition of recombinant galectin 3 in human O type red blood cells by hemagglutinination assay. The procedure, abridged: as §1
Chain of Galectin-3 (P17931 whole entry): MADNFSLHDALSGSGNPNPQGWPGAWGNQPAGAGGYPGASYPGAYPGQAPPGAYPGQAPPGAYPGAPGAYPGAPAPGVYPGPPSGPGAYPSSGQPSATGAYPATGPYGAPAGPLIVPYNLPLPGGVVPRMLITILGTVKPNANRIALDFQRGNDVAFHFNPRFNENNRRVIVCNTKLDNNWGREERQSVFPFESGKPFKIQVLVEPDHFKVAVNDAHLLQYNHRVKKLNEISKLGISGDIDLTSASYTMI
Experiment [1] can be described thus: Inhibition of recombinant galectin 1 in human O type red blood cells by hemagglutinination assay.
Experiment [2] in a line: Inhibition of recombinant galectin 3 in human O type red blood cells by hemagglutinination assay.

A value given as a limit tells only on which side of the number the result lay.

Chain of Galectin-1 (P09382 whole entry): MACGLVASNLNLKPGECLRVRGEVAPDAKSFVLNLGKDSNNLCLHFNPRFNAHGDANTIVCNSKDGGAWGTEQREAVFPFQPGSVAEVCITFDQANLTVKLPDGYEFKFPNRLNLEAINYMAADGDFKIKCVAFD

Usually IC50 stands for the midpoint of a concentration-inhibition curve. Turning to `OC[C@H]1O[C@H](O)[C@H](O)[C@@H](O)[C@H]1O` [GALACTOSE], the IC50 at Galectin-1 and on Galectin-3 was 50 mM each time.
`OC[C@@H]1O[C@H](O[C@@H]2[C@@H](O)[C@H](O)[C@@H](n3cc(CS[C@@H]4O[C@H](CO)[C@H](O)[C@H](O)[C@H]4O)nn3)O[C@H]2CO)[C@@H](O)[C@H](O)[C@@H]1O` [(2S,3R,4S,5R,6R)-2-((1-((2S,3S,4S,5R,6S)-3,4-dihydroxy-6-(hydroxymethyl)-5-((2R,3S,4R,5S,6S)-3,4,5-trihydroxy-6-(hydroxymethyl)-tetrahydro-2H-pyran-2-yloxy)-tetrahydro-2H-pyran-2-yl)-1H-1,2,3-triazol-4-yl)methylthio)-6-(hydroxymethyl)-tetrahydro-2H-pyran-3,4,5-triol]: the IC50 is 0.3 mM in experiment [1] and 0.6 mM in experiment [2].
For the molecule `OC[C@@H]1O[C@H](O[C@@H]2[C@@H](O)[C@H](O)[C@@H](n3cc(CS[C@@H]4O[C@H](CO)[C@@H](O[C@@H]5O[C@H](CO)[C@H](O)[C@H](O)[C@H]5O)[C@H](O)[C@H]4O)nn3)O[C@H]2CO)[C@@H](O)[C@H](O)[C@@H]1O` [(2S,3R,4S,5R,6R)-2-((2R,3S,4R,5R,6S)-6-((1-((2S,3S,4S,5R,6S)-3,4-dihydroxy-6-(hydroxymethyl)-5-((2R,3S,4R,5S,6S)-3,4,5-trihydroxy-6-(hydroxymethyl)-tetrahydro-2H-pyran-2-yloxy)-tetrahydro-2H-pyran-2-yl)-1H-1,2,3-triazol-4-yl)methylthio)-4,5-dihydroxy-2-(hydroxymethyl)-tetrahydro-2H-pyran-3-yloxy)-6-(hydroxymethyl)-tetrahydro-2H-pyran-3,4,5-triol], the values for the IC50 in experiment [1] and in experiment [2] were 0.3 mM and 0.16 mM, respectively.
On to `OC[C@@H]1O[C@H](SCC#CC#CCS[C@@H]2O[C@H](CO)[C@H](O)[C@H](O)[C@H]2O)[C@@H](O)[C@@H](O)[C@@H]1O` [Dimeric galactoside], for which the IC50 was 5 mM in experiment [1] and more than 5 mM in experiment [2].
In the case of `C#CCS[C@@H]1O[C@H](CO)[C@@H](O[C@@H]2O[C@H](CO)[C@H](O)[C@H](O)[C@H]2O)[C@H](O)[C@H]1O` [(2S,3R,4S,5R,6R)-2-((2R,3S,4R,5R,6S)-4,5-dihydroxy-2-(hydroxymethyl)-6-(prop-2-ynylthio)-tetrahydro-2H-pyran-3-yloxy)-6-(hydroxymethyl)-tetrahydro-2H-pyran-3,4,5-triol], the values for the IC50 in experiment [1] and in experiment [2] were 0.6 mM and 0.3 mM, respectively.
As for `OC[C@@H]1O[C@H](SCC#Cc2ccc(C#CCS[C@@H]3O[C@H](CO)[C@H](O)[C@H](O)[C@H]3O)cc2)[C@@H](O)[C@H](O)[C@@H]1O` [(2R,3S,4S,5R,6S)-2-(hydroxymethyl)-6-(3-(4-(3-((2R,3S,4R,5S,6S)-3,4,5-trihydroxy-6-(hydroxymethyl)-tetrahydro-2H-pyran-2-ylthio)prop-1-ynyl)phenyl)prop-2-ynylthio)-tetrahydro-2H-pyran-3,4,5-triol], the figures for the half-maximal inhibitory concentration (IC50) in experiment [1] and in experiment [2] were 2.5 mM and more than 5 mM, respectively.
For the molecule `OC[C@@H]1O[C@H](n2cc(CS[C@@H]3O[C@H](CO)[C@H](O)[C@H](O)[C@H]3O)nn2)[C@@H](O)[C@H](O)[C@@H]1O` [(2R,3R,4S,5R,6S)-2-(hydroxymethyl)-6-((1-((2S,3S,4R,5S,6S)-3,4,5-trihydroxy-6-(hydroxymethyl)-tetrahydro-2H-pyran-2-yl)-1H-1,2,3-triazol-4-yl)methylthio)-tetrahydro-2H-pyran-3,4,5-triol], the concentration for half-maximal inhibition (IC50) in experiment [1] is more than 5 mM; in experiment [2], 2.5 mM.
Turning to `C=C(C[C@@H]1O[C@H](CO)[C@H](O)[C@H](O)[C@H]1O)c1ccc(OC)cc1` [(2R,3R,4R,5R,6S)-2-(hydroxymethyl)-6-(2-(4-methoxyphenyl)allyl)-tetrahydro-2H-pyran-3,4,5-triol], the results for the IC50 in experiment [1] and in experiment [2] were more than 5 mM and 5 mM, respectively.
The corresponding values for `OC[C@@H]1O[C@H](n2cc(CS[C@@H]3O[C@H](CO)[C@@H](O[C@@H]4O[C@H](CO)[C@H](O)[C@H](O)[C@H]4O)[C@H](O)[C@H]3O)nn2)[C@@H](O)[C@H](O)[C@@H]1O` [(2S,3R,4S,5R,6R)-2-((2R,3S,4R,5R,6S)-4,5-dihydroxy-2-(hydroxymethyl)-6-((1-((2S,3S,4R,5S,6S)-3,4,5-trihydroxy-6-(hydroxymethyl)-tetrahydro-2H-pyran-2-yl)-1H-1,2,3-triazol-4-yl)methylthio)-tetrahydro-2H-pyran-3-yloxy)-6-(hydroxymethyl)-tetrahydro-2H-pyran-3,4,5-triol] are 0.6 mM and 0.3 mM.
Consider `OC[C@H]1O[C@@H](C/C=C/c2ccccc2)[C@H](O)[C@@H](O)[C@H]1O` [(2S,3R,4R,5R,6R)-2-cinnamyl-6-(hydroxymethyl)-tetrahydro-2H-pyran-3,4,5-triol], for which the IC50 in experiment [1] and in experiment [2] was more than 5 mM in each case.
On to `CC(=O)C[C@@H]1O[C@H](CO)[C@H](O)[C@H](O)[C@H]1O` [1-((2S,3R,4R,5R,6R)-3,4,5-trihydroxy-6-(hydroxymethyl)-tetrahydro-2H-pyran-2-yl)propan-2-one], for which the results for the IC50 in experiment [1] and in experiment [2] were more than 5 mM and 5 mM, respectively.
For the molecule `COC(=O)/C=C/C[C@@H]1O[C@H](CO)[C@H](O)[C@H](O)[C@H]1O` [(E)-Methyl 4-(beta-D-galactopyranosyl)-but-2-enoate], the IC50 in experiment [1] and in experiment [2] was 5 mM in each case.
For `OC[C@H]1O[C@@H](C/C=C/c2cccc(/C=C/C[C@@H]3O[C@H](CO)[C@H](O)[C@H](O)[C@H]3O)c2)[C@H](O)[C@@H](O)[C@H]1O` [(2S,3R,4R,5R,6R)-2-((12S,14R,15R,16R,17R,E)-3-((E)-3-((2S,3R,4R,5R,6R)-3,4,5-trihydroxy-6-(hydroxymethyl)-tetrahydro-2H-pyran-2-yl)prop-1-enyl)cinnamyl)-6-(hydroxymethyl)-tetrahydro-2H-pyran-3,4,5-triol], the IC50 in experiment [1] is 5 mM; in experiment [2] it was more than 5 mM.
As for `C/C=C/[C@@H]1O[C@H](CO)[C@H](O)[C@H](O)[C@H]1O` [(2R,3R,4R,5R,6S,E)-2-(hydroxymethyl)-6-(prop-1-enyl)-tetrahydro-2H-pyran-3,4,5-triol], the IC50 in experiment [1] and in experiment [2] was more than 5 mM throughout.
On to `C#CCS[C@@H]1O[C@H](CO)[C@H](O)[C@H](O)[C@H]1O` [(2R,3R,4S,5R,6S)-2-(hydroxymethyl)-6-(prop-2-ynylthio)-tetrahydro-2H-pyran-3,4,5-triol], for which the results for the IC50 in experiment [1] and in experiment [2] were more than 5 mM and 2.5 mM, respectively.
The corresponding values for `C=C(C[C@@H]1O[C@H](CO)[C@H](O)[C@H](O)[C@H]1O)c1cccc([N+](=O)[O-])c1` [(2R,3R,4R,5R,6S)-2-(hydroxymethyl)-6-(2-(3-nitrophenyl)allyl)-tetrahydro-2H-pyran-3,4,5-triol] are 5 mM and more than 5 mM.
Turning to `OC[C@@H]1O[C@H](O[C@@H]2[C@@H](O)[C@H](O)[C@@H](SCC#CC#CCS[C@@H]3O[C@H](CO)[C@@H](O[C@@H]4O[C@H](CO)[C@H](O)[C@H](O)[C@H]4O)[C@H](O)[C@H]3O)O[C@H]2CO)[C@@H](O)[C@H](O)[C@@H]1O` [(2S,3R,4S,5R,6R)-2-((2R,3S,4R,5R,6S)-6-(6-((2R,3S,4S,5R,6S)-3,4-dihydroxy-6-(hydroxymethyl)-5-((2R,3S,4R,5S,6S)-3,4,5-trihydroxy-6-(hydroxymethyl)-tetrahydro-2H-pyran-2-yloxy)-tetrahydro-2H-pyran-2-ylthio)hexa-2,4-diynylthio)-4,5-dihydroxy-2-(hydroxymethyl)-tetrahydro-2H-pyran-3-yloxy)-6-(hydroxymethyl)-tetrahydro-2H-pyran-3,4,5-triol], the half-maximal inhibitory concentration (IC50) in experiment [1] worked out at 0.3 mM; in experiment [2], 0.16 mM.
